Data taken from ChEMBL document CHEMBL3124879, “Synthesis and evaluation of 2-(1H-indol-3-yl)-4-phenylquinolines as inhibitors of cholesterol esterase” (Bioorg Med Chem Lett, 2014).

Columns and labels:
[1] = biological target: Procathepsin L (Homo sapiens) (UniProt P07711); assay: Inhibition of human cathepsin L using Z-Phe-ArgpNA as substrate assessed as residual activity at 50 uM by spectrophotometric analysis relative to control
In short: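 Residual human cathepsin L activity is determined in duplicate with the inhibitor at a single concentration (50). Activity is expressed relative to an uninhibited control.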

[2] = biological target: T1, Neutrophil elastase (Homo sapiens) (UniProt P08246); assay: Inhibition of human leukocyte elastase assessed as residual activity at 10 uM relative to control
T1 sequence (whole entry): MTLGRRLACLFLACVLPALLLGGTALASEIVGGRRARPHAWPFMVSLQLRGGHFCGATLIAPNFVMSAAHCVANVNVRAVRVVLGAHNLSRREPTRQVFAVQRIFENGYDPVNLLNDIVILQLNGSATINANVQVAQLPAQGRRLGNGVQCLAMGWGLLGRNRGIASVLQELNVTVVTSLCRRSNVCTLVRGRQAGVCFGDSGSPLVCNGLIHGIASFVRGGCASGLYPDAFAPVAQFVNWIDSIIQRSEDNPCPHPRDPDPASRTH
In short: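 Residual enzyme activity measured in duplicate at one inhibitor concentration; more than 90% residual activity scored as no inhibition.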

[3] = species: Bos taurus; assay: Inhibition of bovine chymotrypsin assessed as residual activity at 5 uM relative to control
In short: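 Residual chymotrypsin activity is measured with the inhibitor present at a single concentration (5). Assays are run in duplicate, and activity is expressed relative to an uninhibited control.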

[4] = biological target: Acetylcholinesterase (Electrophorus electricus) (UniProt O42275); assay: Inhibition of electric eel AChE assessed as residual activity at 10 uM relative to control
In short: (§1)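 Residual enzyme activity is determined in duplicate experiments in the presence of the inhibitor at a single concentration (10). Activity is expressed relative to an uninhibited control.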

[5] = Inhibition of bovine trypsin Suc-Ala-Ala-Pro-Arg-para-nitroanilide as substrate after 10 mins; parameters: species or system Bos taurus
[6] = biological target: T2, Prothrombin (Homo sapiens, UniProt P00734); assay: Inhibition of human thrombin using H-D-Phe-L-Pip-Arg-para-nitroanilide as substrate after 5 mins
[7] = Inhibition of porcine cholesterol esterase using para-nitrophenyl butyrate as substrate preincubated for 5 mins by spectrophotometric analysis; parameters: species or system Sus scrofa
In short: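 CEase assay on the porcine enzyme with para-nitrophenyl butyrate in 100 mM sodium phosphate and 100 mM NaCl, at 25 °C, read at 405 nm. Final: 6 mM sodium taurocholate, 3% acetonitrile, 3% DMSO, 10 ng/mL CEase. 5 min preincubation before enzyme start. Duplicates at five inhibitor concentrations; IC50 fitted by non-linear regression to v = v0/(1+[I]/IC50).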

[8] = species: Bos taurus; assay: Inhibition of bovine trypsin Suc-Ala-Ala-Pro-Arg-para-nitroanilide as substrate assessed as residual activity at 10 uM after 10 mins relative to control; in short: as §1
[9] = biological target: T2, Prothrombin; assay: Inhibition of human thrombin using H-D-Phe-L-Pip-Arg-para-nitroanilide as substrate assessed as residual activity at 10 uM after 5 mins relative to control; in short: as §1
[10] = biological target: T3, Neutrophil elastase (Homo sapiens, UniProt P08246); assay: Inhibition of human leukocyte elastase
T3 sequence (P08246 whole entry): T1 sequence (whole entry)

[11] = biological target: Acetylcholinesterase (Electrophorus electricus, UniProt O42275); assay: Inhibition of electric eel AChE
[12] = Uncompetitive inhibition of porcine cholesterol esterase using para-nitrophenyl butyrate as substrate by Lineweaver-Burk plot analysis; parameters: species or system Sus scrofa
[13] = Competitive inhibition of porcine cholesterol esterase using para-nitrophenyl butyrate as substrate by Lineweaver-Burk plot analysis; parameters: species or system Sus scrofa
[14] = Inhibition of bovine chymotrypsin; parameters: species or system Bos taurus
[15] = species: Sus scrofa; assay: Inhibition of porcine cholesterol esterase using para-nitrophenyl butyrate as substrate assessed as residual activity at 25 uM preincubated for 5 mins by spectrophotometric analysis relative to control
In short: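 Porcine CEase read spectrophotometrically at 405 nm, 25 °C, with para-nitrophenyl butyrate. Buffer: 100 mM sodium phosphate, 100 mM NaCl. Final concentrations: 6 mM sodium taurocholate, 3% acetonitrile, 3% DMSO, 10 ng/mL enzyme. Inhibitor and substrate mixed and held 5 min, then enzyme added to start. Residual activity taken from duplicates at one inhibitor concentration.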

Chain of Acetylcholinesterase (O42275 whole entry): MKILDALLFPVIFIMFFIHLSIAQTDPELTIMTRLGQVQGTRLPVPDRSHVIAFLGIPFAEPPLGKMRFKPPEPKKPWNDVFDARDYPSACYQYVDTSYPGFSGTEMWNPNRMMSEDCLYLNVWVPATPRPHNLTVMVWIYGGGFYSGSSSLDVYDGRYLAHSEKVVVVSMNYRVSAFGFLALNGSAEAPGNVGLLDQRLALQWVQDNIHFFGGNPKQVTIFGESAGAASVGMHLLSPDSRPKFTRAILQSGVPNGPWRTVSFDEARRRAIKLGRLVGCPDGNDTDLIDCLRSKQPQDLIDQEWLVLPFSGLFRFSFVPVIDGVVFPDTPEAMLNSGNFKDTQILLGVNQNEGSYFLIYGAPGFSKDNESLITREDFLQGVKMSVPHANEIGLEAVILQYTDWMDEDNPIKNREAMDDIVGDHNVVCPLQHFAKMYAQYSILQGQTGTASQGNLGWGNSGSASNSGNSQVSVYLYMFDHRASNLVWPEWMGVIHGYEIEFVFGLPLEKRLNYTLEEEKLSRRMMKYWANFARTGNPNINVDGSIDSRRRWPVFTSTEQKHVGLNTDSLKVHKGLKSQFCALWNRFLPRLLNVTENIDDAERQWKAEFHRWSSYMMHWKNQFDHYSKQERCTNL
Chain of Acetylcholinesterase (Electrophorus electricus) (O42275 24-633 limits assumed): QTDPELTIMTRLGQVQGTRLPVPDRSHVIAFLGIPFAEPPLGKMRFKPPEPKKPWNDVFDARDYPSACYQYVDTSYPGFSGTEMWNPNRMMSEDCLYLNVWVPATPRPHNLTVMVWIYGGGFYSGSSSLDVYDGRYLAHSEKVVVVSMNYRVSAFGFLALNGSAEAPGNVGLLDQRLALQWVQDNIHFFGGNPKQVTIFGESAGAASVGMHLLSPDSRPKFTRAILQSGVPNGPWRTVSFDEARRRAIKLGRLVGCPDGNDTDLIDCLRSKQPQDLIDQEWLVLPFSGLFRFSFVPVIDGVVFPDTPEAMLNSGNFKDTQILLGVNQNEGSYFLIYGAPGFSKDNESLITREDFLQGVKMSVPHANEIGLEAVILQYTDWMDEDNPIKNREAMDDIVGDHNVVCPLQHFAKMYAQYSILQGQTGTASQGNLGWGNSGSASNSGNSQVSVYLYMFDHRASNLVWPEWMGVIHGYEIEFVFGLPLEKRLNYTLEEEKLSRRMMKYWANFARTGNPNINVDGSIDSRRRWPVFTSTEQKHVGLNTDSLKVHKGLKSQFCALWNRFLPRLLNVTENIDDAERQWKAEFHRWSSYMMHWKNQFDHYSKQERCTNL
Chain of Procathepsin L (Homo sapiens) (P07711 114-333 limits assumed): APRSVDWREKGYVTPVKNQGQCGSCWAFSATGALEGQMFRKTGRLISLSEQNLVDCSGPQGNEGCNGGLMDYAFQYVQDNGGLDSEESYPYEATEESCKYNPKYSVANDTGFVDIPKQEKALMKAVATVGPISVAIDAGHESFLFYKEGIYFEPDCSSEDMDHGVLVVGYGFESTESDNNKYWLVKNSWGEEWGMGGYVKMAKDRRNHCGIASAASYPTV

| SMILES | Activity [1] [%] | Activity [2] [%] | Activity [3] [%] | Activity [4] [%] | IC50 [5] [µM] | IC50 [6] [µM] | IC50 [7] [µM] | Activity [8] [%] | Activity [9] [%] | IC50 [10] [µM] | IC50 [11] [µM] | Ki [12] [µM] | Ki [13] [µM] | IC50 [14] [µM] | Activity [15] [%] |
| --- | --- | --- | --- | --- | --- | --- | --- | --- | --- | --- | --- | --- | --- | --- | --- |
| Oc1ccc(-c2cc(-c3ccccc3)c3cc(Cl)ccc3n2)cc1 | > 90 | > 90 | > 90 | > 90 | ≥ 51 | ≥ 30 | ≥ 20 | – | – | – | – | – | – | – | – |
| Clc1ccc2nc(-c3ccccc3)cc(-c3ccccc3)c2c1 | > 90 | – | > 90 | > 90 | – | – | ≥ 20 | > 90 | > 90 | ≥ 28 | – | – | – | – | – |
| O=[N+]([O-])c1ccc2nc(-c3ccccc3)cc(-c3ccccc3)c2c1 | > 90 | > 90 | > 90 | – | ≥ 51 | – | ≥ 20 | – | > 90 | – | ≥ 37 | – | – | – | – |
| O=[N+]([O-])c1ccc2nc(-c3c[nH]c4ccccc34)cc(-c3ccccc3)c2c1 | > 90 | – | – | – | – | ≥ 30 | 1.98 | > 90 | – | 0.63 | 22.9 | 7 | 0.66 | ≥ 30 | – |
| Clc1ccc2nc(-c3cccc(Br)c3)cc(-c3ccccc3)c2c1 | > 90 | – | > 90 | > 90 | ≥ 51 | – | ≥ 20 | – | > 90 | ≥ 28 | – | – | – | – | – |
| Clc1ccc2nc(-c3c[nH]c4ccccc34)cc(-c3ccccc3)c2c1 | > 90 | – | > 90 | – | – | ≥ 30 | 1.33 | > 90 | – | 4.22 | ≥ 37 | – | – | – | – |
| COc1ccc(-c2cc(-c3ccccc3)c3cc(Cl)ccc3n2)cc1 | > 90 | – | > 90 | > 90 | – | ≥ 30 | ≥ 20 | > 90 | – | ≥ 28 | – | – | – | – | – |
| O=[N+]([O-])c1ccc2nc(-c3ccc(O)cc3)cc(-c3ccccc3)c2c1 | > 90 | – | > 90 | > 90 | – | ≥ 30 | ≥ 20 | > 90 | – | 2.91 | – | – | – | – | – |
| COc1ccc(-c2cc(-c3ccccc3)c3cc([N+](=O)[O-])ccc3n2)cc1 | > 90 | > 90 | > 90 | – | – | ≥ 30 | ≥ 20 | > 90 | – | – | ≥ 37 | – | – | – | > 90 |
| Cc1ccc(-c2cc(-c3ccccc3)c3cc(Cl)ccc3n2)cc1 | > 90 | – | > 90 | > 90 | ≥ 51 | – | ≥ 20 | – | > 90 | ≥ 28 | – | – | – | – | – |
| O=[N+]([O-])c1ccc2nc(-c3cccc(Br)c3)cc(-c3ccccc3)c2c1 | > 90 | – | > 90 | > 90 | – | – | ≥ 20 | > 90 | > 90 | ≥ 28 | – | – | – | – | – |
| Cc1ccc(-c2cc(-c3ccccc3)c3cc([N+](=O)[O-])ccc3n2)cc1 | > 90 | – | > 90 | > 90 | – | ≥ 30 | ≥ 20 | > 90 | – | ≥ 28 | – | – | – | – | – |
